Test results as given in ChEMBL document CHEMBL3407457, “Microwave-assisted synthesis of certain pyrrolylpyridines, some derived ring systems and their evaluation as anticancer and antioxidant agents” (Eur J Med Chem, 2015).
The source made the active and inactive calls. The calls are words filed in the database; no cut-off is given here.

How the values were obtained:
U-251 = experiment: Growth inhibition of human U251 cells at 10 uM after 48 hrs by sulforhodamine B assay; type: functional; conditions: U-251, 48 h, read-out: GI
Method in brief: (§1)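 NCI-60 primary screen: cells given a single 10 µM dose under 48 h continuous exposure. Growth/viability estimated by sulforhodamine B protein assay. Reported as percent growth of treated cells (mean graph), expressed as percent growth inhibition.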

[1] = Growth inhibition of human EKVX cells at 10 uM after 48 hrs by sulforhodamine B assay; type: functional; conditions: read-out: GI; method in brief: as §1
[2] = Growth inhibition of human OVCAR4 cells at 10 uM after 48 hrs by sulforhodamine B assay; type: functional; conditions: OVCAR-4, 48 h, read-out: GI; method in brief: as §1
HL-60(TB) [3] = experiment: Growth inhibition of human HL-60(TB) cells at 10 uM after 48 hrs by sulforhodamine B assay; type: functional; conditions: HL-60, 48 h, read-out: GI
Method in brief: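 NCI-60 one-dose primary screen, HL-60(TB) within the leukemia subpanel. Single 10 µM concentration, 48 h continuous exposure. Growth estimated by sulforhodamine B protein assay. Percent growth of treated cells expressed as percentage growth inhibition (GI%).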

Hs-578T = experiment: Growth inhibition of human Hs 578T cells at 10 uM after 48 hrs by sulforhodamine B assay; type: functional; method in brief: as §1
SNB-75 [4] = experiment: Growth inhibition of human SNB75 cells at 10 uM after 48 hrs by sulforhodamine B assay; type: functional; conditions: SNB-75, 48 h, read-out: GI; method in brief: as §1
IGROV-1 [5] = experiment: Growth inhibition of human IGROV1 cells at 10 uM after 48 hrs by sulforhodamine B assay; type: functional; conditions: IGROV-1, 48 h, read-out: GI; method in brief: as §1
[6] = Growth inhibition of human RPMI8226 cells at 10 uM after 48 hrs by sulforhodamine B assay; type: functional; conditions: RPMI-8226, 48 h, read-out: GI; method in brief: as §1
A498 [7] = experiment: Growth inhibition of human A498 cells at 10 uM after 48 hrs by sulforhodamine B assay; type: functional; conditions: A498, 48 h, read-out: GI; method in brief: as §1
[8] = Growth inhibition of human MOLT4 cells at 10 uM after 48 hrs by sulforhodamine B assay; type: functional; conditions: MOLT-4, 48 h, read-out: GI; method in brief: as §1
CCRF-CEM [9] = experiment: Growth inhibition of human CCRF-CEM cells at 10 uM after 48 hrs by sulforhodamine B assay; type: functional; conditions: read-out: GI; method in brief: as §1
[10] = Antioxidant activity assessed as DPPH radical scavenging activity at 10^-3 M incubated for 30 mins by spectrophotometry; type: physicochemical; conditions: 0.5 h, 1000 µM
Method in brief: (§2)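 Compound at 10^-3 or 10^-4 M mixed with methanolic DPPH (0.1 mL of 1 mM stock; 3 mL total volume), shaken, kept in the dark 30 min at room temperature. Absorbance read at 517 nm. Scavenging (%) = (A_control − A_sample)/A_control × 100, where the control is DPPH in methanol alone. BHT served as reference antioxidant. Triplicate, mean ± SD of three independent experiments.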

[11] = Growth inhibition of human HOP92 cells at 10 uM after 48 hrs by sulforhodamine B assay; type: functional; conditions: HOP-92, 48 h, read-out: GI; method in brief: as §1
K562 = experiment: Growth inhibition of human K562 cells at 10 uM after 48 hrs by sulforhodamine B assay; type: functional; conditions: K562, 48 h, read-out: GI; method in brief: as §1
CAKI-1 = experiment: Growth inhibition of human CAKI-1 cells at 10 uM after 48 hrs by sulforhodamine B assay; type: functional; method in brief: as §1
NCI-H522 [12] = experiment: Growth inhibition of human NCI-H522 cells at 10 uM after 48 hrs by sulforhodamine B assay; type: functional; conditions: NCI-H522, 48 h, read-out: GI; method in brief: as §1
T47D = experiment: Growth inhibition of human T47D cells at 10 uM after 48 hrs by sulforhodamine B assay; type: functional; conditions: read-out: GI; method in brief: as §1
SK-MEL-5 = experiment: Growth inhibition of human SK-MEL-5 cells at 10 uM after 48 hrs by sulforhodamine B assay; type: functional; conditions: SK-MEL-5, 48 h, read-out: GI; method in brief: as §1
[13] = Growth inhibition of human HCT116 cells at 10 uM after 48 hrs by sulforhodamine B assay; type: functional; conditions: HCT-116, 48 h, read-out: GI; method in brief: as §1
[14] = Growth inhibition of human HCT15 cells at 10 uM after 48 hrs by sulforhodamine B assay; type: functional; conditions: HCT-15, 48 h, read-out: GI; method in brief: as §1
[15] = Growth inhibition of human LOXIMVI cells at 10 uM after 48 hrs by sulforhodamine B assay; type: functional; conditions: LOX IMVI, read-out: GI; method in brief: as §1
[16] = Antioxidant activity assessed as DPPH radical scavenging activity at 10^-4 M incubated for 30 mins by spectrophotometry; type: physicochemical; conditions: 0.5 h, 100 µM; method in brief: as §2
[17] = Growth inhibition of human PC3 cells at 10 uM after 48 hrs by sulforhodamine B assay; type: functional; conditions: PC-3, 48 h, read-out: GI; method in brief: as §1
MDA-MB-468 = experiment: Growth inhibition of human MDA-MB-468 cells at 10 uM after 48 hrs by sulforhodamine B assay; type: functional; method in brief: as §1
[18] = Growth inhibition of human UACC62 cells at 10 uM after 48 hrs by sulforhodamine B assay; type: functional; conditions: UACC-62, 48 h, read-out: GI; method in brief: as §1
ACHN = experiment: Growth inhibition of human ACHN cells at 10 uM after 48 hrs by sulforhodamine B assay; type: functional; conditions: read-out: GI; method in brief: as §1
[19] = Growth inhibition of human UO31 cells at 10 uM after 48 hrs by sulforhodamine B assay; type: functional; conditions: UO-31, 48 h, read-out: GI; method in brief: as §1
[20] = Growth inhibition of human BT549 cells after 48 hrs by sulforhodamine B assay; type: functional; conditions: BT-549, 48 h
Method in brief: (§3)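 NCI-60 five-dose screen: cells incubated 48 h with five concentrations (0.01-100 µM), read by sulforhodamine B protein assay. Log concentration-% growth inhibition curves gave GI50 (50% decrease in net growth), TGI (total growth inhibition) and LC50 (net 50% loss of initial cells). 5-FU positive control.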

SN12C = experiment: Growth inhibition of human SN12C cells after 48 hrs by sulforhodamine B assay; type: functional; method in brief: as §3
SF-268 = experiment: Growth inhibition of human SF268 cells after 48 hrs by sulforhodamine B assay; type: functional; conditions: SF-268, 48 h; method in brief: as §3
HL-60(TB) [21] = experiment: Growth inhibition of human HL-60(TB) cells after 48 hrs by sulforhodamine B assay; type: functional; conditions: HL-60, 48 h
Method in brief: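 NCI-60 five-dose screen, HL-60(TB) being one of the leukemia subpanel lines. Cells exposed to five concentrations (0.01-100 µM) for 48 h. GI50 (concentration giving 50% decrease in net cell growth) read from log concentration-% growth inhibition curves; TGI and LC50 also derived. 5-fluorouracil as positive control.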

[22] = Growth inhibition of human EKVX cells after 48 hrs by sulforhodamine B assay; type: functional; method in brief: as §3
[23] = Growth inhibition of human HOP92 cells after 48 hrs by sulforhodamine B assay; type: functional; conditions: HOP-92, 48 h; method in brief: as §3
[24] = Growth inhibition of human UO31 cells after 48 hrs by sulforhodamine B assay; type: functional; conditions: UO-31, 48 h; method in brief: as §3
DU-145 = experiment: Growth inhibition of human DU145 cells after 48 hrs by sulforhodamine B assay; type: functional; conditions: DU-145, 48 h; method in brief: as §3
IGROV-1 [25] = experiment: Growth inhibition of human IGROV1 cells after 48 hrs by sulforhodamine B assay; type: functional; conditions: IGROV-1, 48 h; method in brief: as §3
[26] = Growth inhibition of human SF539 cells after 48 hrs by sulforhodamine B assay; type: functional; conditions: SF-539, 48 h; method in brief: as §3
[27] = Growth inhibition of human OVCAR4 cells after 48 hrs by sulforhodamine B assay; type: functional; conditions: OVCAR-4, 48 h; method in brief: as §3
[28] = Growth inhibition of human UACC62 cells after 48 hrs by sulforhodamine B assay; type: functional; conditions: UACC-62, 48 h; method in brief: as §3
CCRF-CEM [29] = experiment: Growth inhibition of human CCRF-CEM cells after 48 hrs by sulforhodamine B assay; type: functional; method in brief: as §3
[30] = Growth inhibition of human HCT116 cells after 48 hrs by sulforhodamine B assay; type: functional; conditions: HCT-116, 48 h; method in brief: as §3
HOP-62 = experiment: Growth inhibition of human HOP62 cells after 48 hrs by sulforhodamine B assay; type: functional; conditions: HOP-62, 48 h; method in brief: as §3
SR = experiment: Growth inhibition of human SR cells after 48 hrs by sulforhodamine B assay; type: functional; method in brief: as §3
SNB-75 [31] = experiment: Growth inhibition of human SNB75 cells after 48 hrs by sulforhodamine B assay; type: functional; conditions: SNB-75, 48 h; method in brief: as §3
NCI-H522 [32] = experiment: Growth inhibition of human NCI-H522 cells after 48 hrs by sulforhodamine B assay; type: functional; conditions: NCI-H522, 48 h; method in brief: as §3
A498 [33] = experiment: Growth inhibition of human A498 cells after 48 hrs by sulforhodamine B assay; type: functional; conditions: A498, 48 h; method in brief: as §3
MDA-MB-231 = experiment: Growth inhibition of human MDA-MB-231 cells after 48 hrs by sulforhodamine B assay; type: functional; conditions: MDA-MB-231, 48 h; method in brief: as §3
[34] = Growth inhibition of human MOLT4 cells after 48 hrs by sulforhodamine B assay; type: functional; conditions: MOLT-4, 48 h; method in brief: as §3
NCI-H226 = experiment: Growth inhibition of human NCI-H226 cells after 48 hrs by sulforhodamine B assay; type: functional; conditions: NCI-H226, 48 h; method in brief: as §3
[35] = Growth inhibition of human RPMI8226 cells after 48 hrs by sulforhodamine B assay; type: functional; conditions: RPMI-8226, 48 h; method in brief: as §3
MCF7 = experiment: Growth inhibition of human MCF7 cells after 48 hrs by sulforhodamine B assay; type: functional; conditions: MCF7, 48 h; method in brief: as §3

Compound: CC1CCCc2c1nc1[nH]c(=S)nc(N)c1c2-c1cccn1C (stereo unspecified)
- inhibition of growth at 10 µM (U-251): 21.4%
- inhibition of growth at 10 µM [1]: 18.9%
- inhibition of growth at 10 µM [2]: 13.8%
- inhibition of growth at 10 µM (HL-60(TB) [3]): 33.2%
- growth inhibition (GI) (Hs-578T): inactive
- inhibition of growth at 10 µM (SNB-75 [4]): 17.5%
- inhibition of growth at 10 µM (IGROV-1 [5]): 34.4%
- inhibition of growth at 10 µM [6]: 51.9%
- inhibition of growth at 10 µM (A498 [7]): 41.3%
- inhibition of growth at 10 µM [8]: 32.6%
- inhibition of growth at 10 µM (CCRF-CEM [9]): 26.7%
- inhibition (INH) [10]: 26%
- inhibition of growth at 10 µM [11]: 36.4%
- inhibition of growth at 10 µM (K562): 29.6%
- growth inhibition (GI) (CAKI-1): inactive
- inhibition of growth at 10 µM (NCI-H522 [12]): 29.7%
- inhibition of growth at 10 µM (T47D): 40.1%
- inhibition of growth at 10 µM (SK-MEL-5): 18.4%
- inhibition of growth at 10 µM [13]: 22.6%
- inhibition of growth at 10 µM [14]: 13.4%
- inhibition of growth at 10 µM [15]: 10.7%
- inhibition (INH) [16]: 14%
- inhibition of growth at 10 µM [17]: 19.8%
- growth inhibition (GI) (MDA-MB-468): inactive
- inhibition of growth at 10 µM [18]: 23.5%
- inhibition of growth at 10 µM (ACHN): 15.2%
- inhibition of growth at 10 µM [19]: 34.7%

Compound: COc1ccc(-c2cc(-c3cccn3C)c(C#N)c(N)n2)cc1OC
- GI50 [20]: 64.6 µM
- GI50 (SN12C): 67.6 µM
- GI50 (SF-268): 83.2 µM
- GI50 (HL-60(TB) [21]): 19.5 µM
- GI50 [22]: > 100 µM
- GI50 [23]: 5.13 µM
- GI50 [24]: 97.7 µM
- GI50 (DU-145): 91.2 µM
- GI50 (IGROV-1 [25]): 95.5 µM
- GI50 [26]: 83.2 µM
- GI50 [27]: 40.7 µM
- inhibition (INH) [10]: 33%
- GI50 [28]: 87.1 µM
- GI50 (CCRF-CEM [29]): 0.01 µM
- LC50 (concentration causing net 50% loss of initial cells) (CCRF-CEM [29]): 9.77 µM
- TGI (CCRF-CEM [29]): 3.98 µM
- GI50 [30]: 89.1 µM
- GI50 (HOP-62): > 100 µM
- GI50 (SR): 56.2 µM
- GI50 (SNB-75 [31]): 20.9 µM
- TGI (SNB-75 [31]): 70.8 µM
- GI50 (NCI-H522 [32]): 40.7 µM
- inhibition (INH) [16]: 19%
- GI50 (A498 [33]): 83.2 µM
- GI50 (MDA-MB-231): 38 µM
- GI50 [34]: 46.8 µM
- GI50 (NCI-H226): > 100 µM
- GI50 [35]: 38.9 µM
- GI50 (MCF7): 93.3 µM
